# Entries after “also recorded” stand apart in the source; their conditions may differ.
# Experiments:
# [1] = test system: panel of seven human cancer cell lines; assay: Antiproliferative activity across the panel of seven cancer cell lines; format: cell-based; details: for IC50: Homo sapiens, read-out: IC50 range over the panel of cancer cell lines
# Method in brief: (§1)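 Jurkat, CEM and SEM cells were grown in RPMI-1640, and HeLa, MCF-7, HT-29 and LoVo in DMEM, each with 10% FBS and penicillin/streptomycin. Wells got 8 × 10^3 cells and were preincubated 18 h at 37 °C in 5% CO2. Test compound from a 10 mM DMSO stock was diluted in medium (final DMSO ≤0.25%) and applied for 72 h. Read-out was MTT. IC50 is the concentration giving 50% inhibition of proliferation, from dose–response curves of ≥3 independent experiments, mean ± SE.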
# Bovine brain tubulin = assay: In vitro inhibition of tubulin polymerization; format: biochemical; details: 10 μM purified tubulin, glutamate buffer, 30 °C
# Method in brief: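 Tubulin was purified from bovine brain. Varying test-compound concentrations were preincubated with the tubulin at 30 °C, then cooled to 0 °C. GTP was added, the mixtures were moved to 0 °C cuvettes in a recording spectrophotometer and warmed to 30 °C, and assembly was followed turbidimetrically.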
# [2] = test system: microtubule network in HeLa cells; assay: Immunofluorescence analysis of microtubule network; format: cell-based, human; details: 2.5 or 5.0 μM, 24 h, anti-β-tubulin staining
# Method in brief: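 Untreated HeLa cells served as the control. After 24 h exposure, cells were fixed in cold 4% formaldehyde for 15 min. Staining used mouse monoclonal anti-β-tubulin (1:1000), then an Alexa-conjugated secondary antibody (1:2000), with DAPI (1:10,000) counterstain for nuclei. Cells were imaged by confocal microscopy at 20×.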
# HeLa cells [3] = assay: Annexin-V/PI apoptosis assay; format: cell-based, human; details: 24 h, further increased after 48 h
# HeLa cells [4] = assay: Flow cytometric analysis of cell cycle distribution; format: cell-based, human; details: 24 h; for effect on cell cycle progression: PI, concentration-dependent, reduction in S phase cells
# Method in brief: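 HeLa cells in exponential growth (2.5 × 10^5) were treated with a range of test-compound concentrations. Cells were collected, fixed in ice-cold 70% ethanol, and lysed in buffer containing RNase A and 0.1% Triton X-100. They were stained with propidium iodide for flow-cytometric DNA content, and the DNA histograms were analysed to give the percentage of cells in each phase.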
# [5] = test system: Bcl-2, Bax, Bak, Mcl-1 and Bid in HeLa cells; assay: Western blot of Bcl-2 family proteins; format: cell-based, human; details: for Mcl-1 expression: 2.5 μM, especially at 48 h; for Bid expression: evident after 24 h at the lowest concentration used
# Method in brief: (§2)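 HeLa cultures were sampled at the indicated times and concentrations, washed twice in 0 °C PBS and lysed 30 min at 0 °C. Lysates were clarified at 15 000 × g (4 °C, 10 min) and protein was measured by BCA. Aliquots of 20 µg were run on 7.5–15% gradient SDS-PAGE and blotted to PVDF. Membranes were blocked at 4 °C, probed 2 h at room temperature with primary antibody, then 60 min with peroxidase-labelled secondary, and developed by ECL. Membranes were reprobed for β-actin as the loading control.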
# [6] = test system: PBMC not stimulated with PHA; assay: Cytotoxicity in resting PBMC; format: cell-based, human; details: resting PBMC vs lymphoblastic cell lines
# Method in brief: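 PBMC from healthy donors were isolated on a Lymphoprep gradient, washed, and held overnight at 1.0 × 10^6 cells/mL in RPMI-1640 with 10% FBS. Non-adherent cells were resuspended at 5 × 10^5 cells/mL without PHA, given a range of test-compound concentrations for 72 h, and read by MTT. Values are mean ± SEM of three separate experiments.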
# γH2A.X in HeLa cells = assay: Western blot of γH2A.X; format: cell-based, human; details: 24 or 48 h treatment
# Method in brief: as §2
# HeLa cells [7] = assay: Cell viability; format: cell-based, human; details: 2.5 μM, 48 h; BHA 10 μM, TOC 100 μM, NAC 100 μM, GSH 1 mM, DTT 1 mM
# HeLa cells [8] = assay: Intracellular GSH content; format: cell-based, human; details: 24 h, concentration-dependent; counteracted by NAC 100 μM
# HeLa cells [9] = assay: Cell viability with or without pan-caspase inhibitor z-VAD.fmk; format: cell-based, human; details: compound 2.5 μM, z-VAD.fmk 100 μM, 48 h
# Method in brief: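 HeLa cells were exposed for 48 h to test compound with or without the pan-caspase inhibitor, and viability was recorded as a percentage. Data are means ± SEM of three independent experiments. Significance against compound-alone treatment was tested by Student's t-test. Final DMSO was ≤0.25%.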
# [10] = test system: murine leukemia L1210 cells; details: read-out: IC50 L1210; ref [21]; cited from earlier work
# LoVo cells = assay: Cell growth inhibitory activity; format: cell-based, human; details: additional meta-methoxy
# Method in brief: as §1
# Jurkat cells = assay: Cell growth inhibitory activity; format: cell-based, human; details: additional meta-methoxy
# Method in brief: as §1
# [11] = test system: HeLa (cervical) cancer cells; details: read-out: IC50 HeLa (literature); ref [18],[19]; cited from earlier work
# U-937 (lymphoma) cells = details: read-out: IC50 U-937; ref [18],[19]; cited from earlier work
# HeLa cells [12] = assay: ROS production by flow cytometry; format: cell-based, human
# HeLa cells [13] = assay: Mitochondrial membrane potential; format: cell-based, human; details: JC-1, time course
structure (smiles),measurement,setting,value
"C=C(Br)C(=O)Nc1cccc(/C=C/C(=O)Nc2cc(OC)c(OC)c(OC)c2)c1 [4o, 2-Bromo-N-(3-{(1E)-3-oxo-3-[(3,4,5-trimethoxyphenyl)amino]prop-1-en-1-yl}phenyl)-acrylamide]",IC50,[1],18 to 2300 nM
same,Concentration up to which tubulin assembly was not inhibited,Bovine brain tubulin,> 20 µM
"C=C(Br)C(=O)Nc1cccc(/C=C/C(=O)Nc2cccc(F)c2)c1 [4d, 2-Bromo-N-(3-{(1E)-3-oxo-3-[(3-fluorophenyl)amino]prop-1-en-1-yl}phenyl)-acrylamide]",fold enhancement of antiproliferative activity vs 4c,"[1]; fluorine moved para to meta, six of seven cell lines, exception CEM",4–15 fold
"C=C(Br)C(=O)Nc1cccc(/C=C/C(=O)Nc2ccc(Cl)cc2)c1 [4f, 2-Bromo-N-(3-{(1E)-3-oxo-3-[(4-chlorophenyl)amino]prop-1-en-1-yl}phenyl)-acrylamide]","fold increase of antiproliferative activity, fluorine to chlorine",[1]; vs 4c,2–30 fold
"C=C(Br)C(=O)Nc1cccc(/C=C/C(=O)Nc2ccc(N3CCOCC3)cc2)c1 [4p, 2-Bromo-N-(3-{(1E)-3-oxo-3-[(4-morpholinophenyl)amino]prop-1-en-1-yl}phenyl)-acrylamide]",effect on microtubule network,[2],not substantially modified
same,annexin-V positive cells,HeLa cells [3],accumulation of annexin-V positive cells
same,effect on cell cycle progression,HeLa cells [4],significant G2/M arrest
same,fold enhancement of antiproliferative activity relative to 4a,"[1]; morpholin-4-yl, six of seven cell lines, exception CEM",8–100 fold
same,Bak and Bax expression,[5],remained practically unchanged
same,Mcl-1 expression,[5],decreased
same,Bid expression,[5],nearly complete disappearance
same,fold lower toxicity in resting PBMC respect to Jurkat and CEM,[6],10–100 fold
same,Concentration up to which tubulin assembly was not inhibited,Bovine brain tubulin,> 20 µM
same,γH2A.X expression,γH2A.X in HeLa cells,induced this effect only after 48 h
same,cell viability in the presence of antioxidants,HeLa cells [7],"only the thiol-containing scavengers (NAC, GSH and DTT) significantly increased cell viability"
same,intracellular GSH content (CMFDA fluorescence),HeLa cells [8],remarkable decrease; also recorded: substantially reduced CMFDA fluorescence
same,cell viability with z-VAD.fmk,HeLa cells [9],significantly increased cell viability
"C=C(Br)C(=O)Nc1cccc(/C=C/C(=O)Nc2ccccc2)c1 [4a, N-{3-[(1E)-3-anilino-3-oxoprop-1-en-1-yl]phenyl}-2-bromoacrylamide]",IC50,[1],190 to 27300 nM
"C=C(Br)C(=O)Nc1cccc(/C=C/C(=O)Nc2ccc(F)c(F)c2)c1 [4e, 2-Bromo-N-(3-{(1E)-3-oxo-3-[(3,4-difluorophenyl)amino]prop-1-en-1-yl}phenyl)-acrylamide]",fold increase of antiproliferative activity relative to 4c,"[1]; additional meta-fluorine, all cancer cell lines",4–1300 fold
same,Concentration up to which tubulin assembly was not inhibited,Bovine brain tubulin,> 20 µM
C=C(Br)C(=O)O [α-bromoacrylic acid],IC50,[10],> 120000 nM
"COc1cc(NC(=O)/C=C/c2cccc(N)c2)cc(OC)c1OC [7o, (E)-3-(3-aminophenyl)-N-(3,4,5-trimethoxyphenyl)acryl-amide]",IC50,[1],2810 to 63100 nM
same,fold less active than 4o,[1]; across seven cell lines,30–700 fold
"C=C(Br)C(=O)Nc1cccc(/C=C/C(=O)Nc2ccc(OC)c(OC)c2)c1 [4m, 2-Bromo-N-(3-{(1E)-3-oxo-3-[(3,4-dimethoxyphenyl)amino]prop-1-en-1-yl}phenyl)-acrylamide]","fold increase in activity vs 4i, LoVo",LoVo cells,3 fold
same,Concentration up to which tubulin assembly was not inhibited,Bovine brain tubulin,> 20 µM
same,"fold increase in activity vs 4i, Jurkat",Jurkat cells,2 fold
COc1cccc(/C=C/C(=O)Nc2cc(OC)c(OC)c(OC)c2)c1 [1a],IC50,[11],11300 nM
same,IC50,U-937 (lymphoma) cells,3000 nM
"C=C(Br)C(=O)Nc1cccc(/C=C/C(=O)NCc2ccc(C)cc2)c1 [4h, 2-Bromo-N-(3-{(1E)-3-[(4-methylbenzyl)amino]-3-oxoprop-1-en-1-yl}phenyl)acrylamide]",fold reduced activity compared with 4g,"[1]; cell lines other than HeLa, LoVo and MCF-7",2 to 7 fold
"COc1cc(NC(=O)/C=C/c2cccc(OCc3ccccc3)c2)cc(OC)c1OC [1b, reference compound]",IC50,[1],2200 to 21700 nM
same,fold more potent than 1a,[1]; across seven cell lines,1.5- to 12 fold
same,IC50,U-937 (lymphoma) cells,1800 nM
C=C(Br)C(=O)Nc1ccc(/C=C/C(=O)Nc2cc(OC)c(OC)c(OC)c2)cc1 [4r],effect on microtubule network,[2],not substantially modified
same,annexin-V positive cells,HeLa cells [3],accumulation of annexin-V positive cells
same,concentration at which rise in G2/M cells occurs (as low as),HeLa cells [4],2 µM
same,effect on cell cycle progression,HeLa cells [4],significant G2/M arrest
same,"ROS production, H2DCFDA-positive cells","HeLa cells [12]; 1–6 h, concentration-dependent",early but modest increase
same,"ROS production, HE fluorescence (superoxide anion)",HeLa cells [12]; data not shown,did not detect any increase
same,Bak and Bax expression,[5],remained practically unchanged
same,Mcl-1 expression,[5],decreased
same,Bcl-2 expression,[5]; 24 and 48 h,decreased
same,Bid expression,[5],nearly complete disappearance
same,"mitochondrial depolarization, onset time",HeLa cells [13],≥ 12 h
same,fold lower toxicity in resting PBMC respect to Jurkat and CEM,[6],10–100 fold
same,Concentration up to which tubulin assembly was not inhibited,Bovine brain tubulin,> 20 µM
same,γH2A.X expression,γH2A.X in HeLa cells,induced γH2A.X expression
same,cell viability in the presence of antioxidants,HeLa cells [7],"only the thiol-containing scavengers (NAC, GSH and DTT) significantly increased cell viability"
same,intracellular GSH content (CMFDA fluorescence),HeLa cells [8],substantially reduced CMFDA fluorescence
same,cell viability with z-VAD.fmk,HeLa cells [9],significantly increased cell viability
"C=C(Br)C(=O)Nc1cccc(/C=C/C(=O)Nc2cccc3ccccc23)c1 [4b, 2-Bromo-N-(3-{(1E)-3-oxo-3-[(naphthalen-1-yl)amino]prop-1-en-1-yl}phenyl)-acrylamide]",IC50,[1],680 to 6500 nM
"C=C(Br)C(=O)Nc1cccc(/C=C/C(=O)Nc2ccc(OC)cc2)c1 [4i, 2-Bromo-N-(3-{(1E)-3-oxo-3-[(4-methoxyphenyl)amino]prop-1-en-1-yl}phenyl)-acrylamide]",fold increase in antiproliferative activity relative to 4a,[1]; para-methoxy,7–15 fold
same,Concentration up to which tubulin assembly was not inhibited,Bovine brain tubulin,> 20 µM
"C=C(Br)C(=O)Nc1cccc(/C=C/C(=O)Nc2ccc(C)cc2)c1 [4g, 2-Bromo-N-(3-{(1E)-3-oxo-3-[(p-tolyl)amino]prop-1-en-1-yl}phenyl)-acrylamide]",fold increase in potency vs 4f,[1]; chlorine replaced by methyl,2–10 fold

# Source: paper PMC4094378 (European journal of medicinal chemistry, 2014)
